Calls of active or inactive are those of the source. No cut-off for these calls is given here.
What was measured:
L6 [1] = test: Increase in glucose uptake in rat L6 cells at 3 umol/L pre-treated with compound for 30 mins using 2-deoxy-D-[1,2-3H]glucose and measured after 2 hrs by liquid scintillation counting method relative to control; assay type: functional
In short: (§1)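 L6 myotubes exposed to compound for 2 h at 1.5, 3, 6, 12 or 24 μM; 2-deoxyglucose uptake expressed as fold over untreated control; 3 μM (−)-arctigenin run alongside as positive control; mean ± SEM of 3 independent experiments.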

L6 [2] = test: Increase in glucose uptake in rat L6 cells at 24 uM pre-treated with compound for 30 mins using 2-deoxy-D-[1,2-3H]glucose and measured after 2 hrs […] by liquid scintillation counting method; assay type: functional; in short: as §1
L6 [3] = test: Ratio of glucose uptake in rat L6 cells at 24 uM after 2 hrs to glucose uptake in rat L6 cells at 24 uM after 2 hrs in presence of 3 uM (-)-arctigenin; assay type: functional
In short: (§2)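 Glucose uptake in L6 myotubes after 2 h compound exposure divided by uptake with the 3 μM (−)-arctigenin positive control run in parallel.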

L6 [4] = test: Increase in glucose uptake in rat L6 cells at 24 uM pre-treated with compound for 30 mins using 2-deoxy-D-[1,2-3H]glucose and measured after 2 hrs by liquid scintillation counting method; assay type: functional; in short: as §1
L6 [5] = test: Increase in glucose uptake in rat L6 cells at 1.5 uM pre-treated with compound for 30 mins using 2-deoxy-D-[1,2-3H]glucose and measured after 2 hrs by liquid scintillation counting method; assay type: functional; in short: as §1
L6 [6] = test: Increase in glucose uptake in rat L6 cells at 1.5 uM pre-treated with compound for 30 mins using 2-deoxy-D-[1,2-3H]glucose and measured after 2 hrs in presence of 3 uM (-)-arctigenin by liquid scintillation counting method; assay type: functional; in short: as §1
L6 [7] = test: Ratio of glucose uptake in rat L6 cells at 1.5 uM after 2 hrs to glucose uptake in rat L6 cells at 1.5 uM after 2 hrs in presence of 3 uM (-)-arctigenin; assay type: functional; in short: as §2
L6 [8] = test: Ratio of glucose uptake in rat L6 cells at 12 uM after 2 hrs to glucose uptake in rat L6 cells at 12 uM after 2 hrs in presence of 3 uM (-)-arctigenin; assay type: functional; in short: as §2
L6 [9] = test: Increase in glucose uptake in rat L6 cells at 12 uM pre-treated with compound for 30 mins using 2-deoxy-D-[1,2-3H]glucose and measured after 2 hrs by liquid scintillation counting method; assay type: functional; in short: as §1
L6 [10] = test: Increase in glucose uptake in rat L6 cells at 12 uM pre-treated with compound for 30 mins using 2-deoxy-D-[1,2-3H]glucose and measured after 2 hrs […] by liquid scintillation counting method; assay type: functional; in short: as §1
L6 [11] = test: Increase in glucose uptake in rat L6 cells at 3 uM […] using 2-deoxy-D-[1,2-3H]glucose and measured after 2 hrs […] by liquid scintillation counting method; assay type: functional; in short: as §1
L6 [12] = test: Ratio of glucose uptake in rat L6 cells at 3 uM after 2 hrs to glucose uptake in rat L6 cells at 3 uM after 2 hrs in presence of 3 uM (-)-arctigenin; assay type: functional; in short: as §2
L6 [13] = test: Increase in glucose uptake in rat L6 cells at 3 uM pre-treated with compound for 30 mins using 2-deoxy-D-[1,2-3H]glucose and measured after 2 hrs by liquid scintillation counting method; assay type: functional; in short: as §1
L6 [14] = test: Increase in glucose uptake in rat L6 cells at 6 umol/L pre-treated with compound for 30 mins using 2-deoxy-D-[1,2-3H]glucose and measured after 2 hrs by liquid scintillation counting method relative to control; assay type: functional; in short: as §1
L6 [15] = test: Induction of AMPK activation in rat L6 cells assessed as increase in ACC phosphorylation at 1.5 uM incubated for 2 hrs by Western blotting method; assay type: cell-based
In short: (§3)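 L6 myotubes treated 2 h at the stated concentrations; phosphorylated AMPK and phosphorylated ACC detected by immunoblot.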

L6 [16] = test: Induction of AMPK phosphorylation in rat L6 cells at 3 uM incubated for 2 hrs by Western blotting method; assay type: cell-based; in short: as §3
L6 [17] = test: Induction of AMPK phosphorylation in rat L6 cells at 6 uM incubated for 2 hrs by Western blotting method; assay type: cell-based; in short: as §3
L6 [18] = test: Induction of AMPK activation in rat L6 cells assessed as increase in ACC phosphorylation at 3 uM incubated for 2 hrs by Western blotting method; assay type: cell-based; in short: as §3
L6 [19] = test: Induction of AMPK phosphorylation in rat L6 cells at 1.5 uM incubated for 2 hrs by Western blotting method; assay type: cell-based; in short: as §3
L6 [20] = test: Induction of AMPK activation in rat L6 cells assessed as increase in ACC phosphorylation at 6 uM incubated for 2 hrs by Western blotting method; assay type: cell-based; in short: as §3
L6 [21] = test: Increase in glucose uptake in rat L6 cells at 6 uM pre-treated with compound for 30 mins using 2-deoxy-D-[1,2-3H]glucose and measured after 2 hrs […] by liquid scintillation counting method; assay type: functional; in short: as §1
L6 [22] = test: Increase in glucose uptake in rat L6 cells at 6 uM pre-treated with compound for 30 mins using 2-deoxy-D-[1,2-3H]glucose and measured after 2 hrs by liquid scintillation counting method; assay type: functional; in short: as §1
L6 [23] = test: Ratio of glucose uptake in rat L6 cells at 6 uM after 2 hrs to glucose uptake in rat L6 cells at 6 uM after 2 hrs in presence of 3 uM (-)-arctigenin; assay type: functional; in short: as §2
L6 [24] = test: Increase in glucose uptake in rat L6 cells at 0.75 uM to 3 uM pre-treated with compound for 30 mins using 2-deoxy-D-[1,2-3H]glucose and measured after 2 hrs by liquid scintillation counting method; assay type: functional, cell-based

With COc1cc(C[C@H]2C(=O)CC[C@@H]2Cc2ccc(OC)c(OC)c2)ccc1O the “fold change (FC)” value (L6 [1]) was 2.08.
In the case of COc1ccc(C[C@H]2COC(=O)[C@@H]2Cc2cccc(O)c2)cc1OC, the Activity (L6 [2]) is reported as 217.8%, the Ratio (L6 [3]) is reported as 0.828 and the Activity (L6 [4]) is reported as 180.3%.
For COc1ccc(C[C@H]2C(=O)OC[C@@H]2Cc2ccc(OC)c(OC)c2)cc1O, the Activity (L6 [5]) was 100.4%, the Activity (L6 [6]) was 188.9% and the Ratio (L6 [7]) was 0.531.
In the case of COc1ccc(C[C@H]2COC(=O)[C@@H]2Cc2ccc(O)cc2)cc1OC, the Ratio (L6 [8]) is reported as 0.895, the Activity (L6 [9]) is reported as 179.5% and the Activity (L6 [10]) is reported as 200.6%.
Molecule COc1ccc(C[C@H]2COC(=O)[C@@H]2Cc2ccc(C#N)cc2)cc1OC has an Activity (L6 [11]) of 258.7%, a Ratio (L6 [12]) of 0.528 and an Activity (L6 [13]) of 136.7%.
For COc1cc(C[C@H]2C(=O)OC[C@@H]2Cc2ccc3c(c2)OCO3)ccc1O, the Activity (L6 [5]) was 131.7%, the Activity (L6 [6]) was 265.3% and the Ratio (L6 [7]) was 0.496.
COc1cc(C[C@H]2COC[C@@H]2Cc2ccc(OC)c(OC)c2)ccc1O was tested, and the “fold change (FC)” value (L6 [14]) was 1.31.
With COc1ccc(C[C@H]2COC(=O)[C@@H]2Cc2ccc(OC)c(OC)c2)cc1OC the Activity (L6 [11]) was 237.6%, the Ratio (L6 [12]) was 0.577 and the Activity (L6 [13]) was 137.1%.
With COc1ccc(C[C@@H]2COC(=O)[C@H]2Cc2ccc(Cl)cc2)cc1OC the Activity (L6 [5]) was 103.1%, the Activity (L6 [15]) was “inactive” and the Activity (L6 [16]) was “inactive”. The Activity (L6 [17]) was “inactive”, the Activity (L6 [6]) was 208.9% and the Ratio (L6 [7]) was 0.494. For the same molecule, the Activity (L6 [18]) was “inactive”, the Activity (L6 [19]) was “inactive” and the Activity (L6 [20]) was “inactive”.
COc1ccc(C[C@H]2COC(=O)[C@@H]2Cc2ccc(Br)cc2)cc1OC showed an Activity (L6 [21]) of 269.2%, an Activity (L6 [22]) of 176% and a Ratio (L6 [23]) of 0.654.
With COc1ccc(C[C@H]2COC(=O)[C@@H]2Cc2ccc(O)c(O)c2)cc1OC the Activity (L6 [11]) was 238.9%, the Ratio (L6 [12]) was 1.018 and the Activity (L6 [13]) was 243.2%.
In the case of COc1ccc(C[C@H]2COC(=O)[C@@H]2Cc2ccc(Cl)cc2)cc1OC, the Activity (L6 [15]) is reported as “Active”, the Activity (L6 [16]) is reported as “Active” and the Activity (L6 [17]) is reported as “Active”. The Activity (L6 [21]) was 185.5%, the Activity (L6 [18]) was “Active” and the Activity (L6 [22]) was 191.1%. For the same molecule, the Activity (L6 [19]) was “Active”, the Ratio (L6 [23]) was 1.03 and the Activity (L6 [20]) was “Active”.
COc1cc(C[C@H]2C(=O)OC[C@@H]2Cc2ccc(OC)c(OC)c2)ccc1O [ARCTIGENIN] was tested, and the Activity (L6 [24]) was “Dose-dependent effect” and the “fold change (FC)” value (L6 [1]) was 1.75.
